Columns and labels:
Type in all cases: functional
HCC 2998 = experiment: Growth inhibition of human HCC 2998 cells assessed as cell growth at 0.1 uM incubated for 48 hrs by sulforhodamine B assay relative to control; conditions: read-out: Activity
In short: (§1)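 NCI Developmental Therapeutics Program NCI60 panel. Compounds that were active in the 10 µM one-dose screen went on to dose–response testing. Growth at each concentration is expressed relative to untreated control (100%). GI50 (concentration giving 50% of maximal inhibition of proliferation) and TGI (concentration giving total growth inhibition) were derived from the curves.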

LOX IMVI = experiment: Growth inhibition of human LOX IMVI cells assessed as cell growth at 0.1 uM incubated for 48 hrs by sulforhodamine B assay relative to control; conditions: read-out: Activity
786-0 = experiment: Growth inhibition of human 786-0 cells incubated for 48 hrs by sulforhodamine B assay; conditions: for CC50: read-out: LC50 (the source's name); in short: as §1
HCT-15 [1] = experiment: Growth inhibition of human HCT-15 cells incubated for 48 hrs by sulforhodamine B assay
In short: (§2)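 NCI60 panel at the NCI Developmental Therapeutics Program. Only compounds active in the 10 µM screen went to dose-response testing. GI50, the concentration giving 50% of maximal inhibition of proliferation, and TGI, the concentration giving total growth inhibition, were derived from the dose-response curves.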

KM12 [2] = experiment: Growth inhibition of human KM12 cells assessed as cell growth at 1 uM incubated for 48 hrs by sulforhodamine B assay relative to control; conditions: read-out: Activity
SK-MEL-5 = experiment: Growth inhibition of human SK-MEL-5 cells assessed as cell growth at 0.01 uM incubated for 48 hrs by sulforhodamine B assay relative to control; conditions: read-out: Activity
Hs-578T = experiment: Growth inhibition of human Hs-578T cells incubated for 48 hrs by sulforhodamine B assay; conditions: for CC50: read-out: LC50 (the source's name); in short: as §2
PC-3 [3] = experiment: Growth inhibition of human PC-3 cells assessed as cell growth at 0.1 uM incubated for 48 hrs by sulforhodamine B assay relative to control; conditions: read-out: Activity
KM12 [4] = experiment: Growth inhibition of human KM12 cells assessed as cell growth at 100 uM incubated for 48 hrs by sulforhodamine B assay relative to control; conditions: read-out: Activity
NCI-H322M = experiment: Growth inhibition of human NCI-H322M cells assessed as cell growth at 1 uM incubated for 48 hrs by sulforhodamine B assay relative to control; conditions: read-out: Activity
SK-MEL-2 = experiment: Growth inhibition of human SK-MEL-2 cells incubated for 48 hrs by sulforhodamine B assay
In short: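 NCI DTP 60-line human tumour panel. Dose-response curves were run only for ligands active in the initial 10 µM screen. GI50 (concentration giving 50% of maximal inhibition of proliferation) and TGI (concentration giving total growth inhibition) were derived from these curves.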

A549 [5] = experiment: Growth inhibition of human A549/ATCC cells assessed as cell growth at 0.1 uM incubated for 48 hrs by sulforhodamine B assay relative to control; conditions: read-out: Activity; in short: as §1
ACHN = experiment: Growth inhibition of human ACHN cells incubated for 48 hrs by sulforhodamine B assay; conditions: for CC50: read-out: LC50 (the source's name); in short: as §1
HCT-15 [6] = experiment: Growth inhibition of human HCT-15 cells assessed as cell growth at 0.1 uM incubated for 48 hrs by sulforhodamine B assay relative to control; conditions: read-out: Activity
NCI-H226 = experiment: Growth inhibition of human NCI-H226 cells assessed as cell growth at 1 uM incubated for 48 hrs by sulforhodamine B assay relative to control; conditions: read-out: Activity
HOP-62 = experiment: Growth inhibition of human HOP-62 cells assessed as cell growth at 0.1 uM incubated for 48 hrs by sulforhodamine B assay relative to control; conditions: read-out: Activity
MDA-MB-231 = experiment: Growth inhibition of human MDA-MB-231 cells assessed as cell growth at 100 uM incubated for 48 hrs by sulforhodamine B assay relative to control; conditions: read-out: Activity
COLO 205 [7] = experiment: Growth inhibition of human COLO 205 cells assessed as cell growth at 0.01 uM incubated for 48 hrs by sulforhodamine B assay relative to control; conditions: read-out: Activity; in short: as §1
HCT-116 = experiment: Growth inhibition of human HCT-116 cells assessed as cell growth at 1 uM incubated for 48 hrs by sulforhodamine B assay relative to control; conditions: read-out: Activity
SR = experiment: Growth inhibition of human SR cells assessed as cell growth at 0.01 uM incubated for 48 hrs by sulforhodamine B assay relative to control; conditions: read-out: Activity
PC-3 [8] = experiment: Growth inhibition of human PC-3 cells assessed as cell growth at 0.01 uM incubated for 48 hrs by sulforhodamine B assay relative to control; conditions: read-out: Activity
CAKI-1 [9] = experiment: Growth inhibition of human CAKI-1 cells incubated for 48 hrs by sulforhodamine B assay; conditions: for CC50: read-out: LC50 (the source's name); in short: as §1
SF-295 = experiment: Growth inhibition of human SF-295 cells assessed as cell growth at 0.1 uM incubated for 48 hrs by sulforhodamine B assay relative to control; conditions: read-out: Activity
UACC-62 = experiment: Growth inhibition of human UACC-62 cells assessed as cell growth at 0.1 uM incubated for 48 hrs by sulforhodamine B assay relative to control; conditions: read-out: Activity
NCI-H23 = experiment: Growth inhibition of human NCI-H23 cells assessed as cell growth at 0.1 uM incubated for 48 hrs by sulforhodamine B assay relative to control; conditions: read-out: Activity
OVCAR-8 = experiment: Growth inhibition of human OVCAR-8 cells assessed as cell growth at 0.01 uM incubated for 48 hrs by sulforhodamine B assay relative to control; conditions: read-out: Activity
HOP-92 = experiment: Growth inhibition of human HOP-92 cells assessed as cell growth at 100 uM incubated for 48 hrs by sulforhodamine B assay relative to control; conditions: read-out: Activity
COLO 205 [10] = experiment: Growth inhibition of human COLO 205 cells assessed as cell growth at 1 uM incubated for 48 hrs by sulforhodamine B assay relative to control; conditions: read-out: Activity; in short: as §1
Malme-3M = experiment: Growth inhibition of human Malme-3M cells assessed as cell growth at 1 uM incubated for 48 hrs by sulforhodamine B assay relative to control; conditions: read-out: Activity
M14 = experiment: Growth inhibition of human M14 cells incubated for 48 hrs by sulforhodamine B assay; in short: as §2
A549 [11] = experiment: Growth inhibition of human A549/ATCC cells assessed as cell growth at 0.01 uM incubated for 48 hrs by sulforhodamine B assay relative to control; conditions: read-out: Activity; in short: as §1
MDA-MB-468 = experiment: Growth inhibition of human MDA-MB-468 cells incubated for 48 hrs by sulforhodamine B assay; conditions: for CC50: read-out: LC50 (the source's name); in short: as §2
NCI-H522 = experiment: Growth inhibition of human NCI-H522 cells assessed as cell growth at 0.01 uM incubated for 48 hrs by sulforhodamine B assay relative to control; conditions: read-out: Activity
OVCAR-4 = experiment: Growth inhibition of human OVCAR-4 cells assessed as cell growth at 0.01 uM incubated for 48 hrs by sulforhodamine B assay relative to control; conditions: read-out: Activity
CAKI-1 [12] = experiment: Growth inhibition of human CAKI-1 cells assessed as cell growth at 1 uM incubated for 48 hrs by sulforhodamine B assay relative to control; conditions: read-out: Activity; in short: as §1

`COc1cccc(NC(=O)c2sc3nc4c(cc3c2N)CN(Cc2ccccc2)CC4)c1` was tested, and the growth at 0.1 µM (HCC 2998) was 98%, the growth at 0.1 µM (LOX IMVI) was 102% and the GI50 (786-0) was 3610 nM. For the same molecule, the TGI (786-0) was 20.8 µM, the CC50 (786-0) was greater than 100 µM and the GI50 (HCT-15 [1]) was 930 nM. The LC50 (HCT-15 [1]) was greater than 100 µM, the TGI (HCT-15 [1]) was greater than 100 µM and the growth at 1 µM (KM12 [2]) was 64%. It also gave a growth at 0.01 µM (SK-MEL-5) of 99%, a GI50 (Hs-578T) of 2140 nM and a TGI (Hs-578T) of 23 µM. It also gave a CC50 (Hs-578T) greater than 100 µM, a growth at 0.1 µM (PC-3 [3]) of 88% and a growth at 100 µM (KM12 [4]) of -37%. For the same molecule, the growth at 1 µM (NCI-H322M) was 83%, the GI50 (SK-MEL-2) was 10.3 µM and the LC50 (SK-MEL-2) was greater than 100 µM. It also gave a TGI (SK-MEL-2) of 44.5 µM, a growth at 0.1 µM (A549 [5]) of 93% and a GI50 (ACHN) of 3460 nM. The TGI (ACHN) was 64.5 µM, the CC50 (ACHN) was greater than 100 µM and the growth at 0.1 µM (HCT-15 [6]) was 95%. The growth at 1 µM (NCI-H226) was 81%, the growth at 0.1 µM (HOP-62) was 86% and the growth at 100 µM (MDA-MB-231) was -8%. For the same molecule, the growth at 0.01 µM (COLO 205 [7]) was 92%, the growth at 1 µM (HCT-116) was 59% and the growth at 0.01 µM (SR) was 100%. It also gave a growth at 0.01 µM (PC-3 [8]) of 94%, a GI50 (CAKI-1 [9]) of 11.7 µM and a TGI (CAKI-1 [9]) greater than 100 µM. For the same molecule, the CC50 (CAKI-1 [9]) was greater than 100 µM, the growth at 0.1 µM (SF-295) was 90% and the growth at 0.1 µM (UACC-62) was 89%. The growth at 0.1 µM (NCI-H23) was 101%, the growth at 0.01 µM (OVCAR-8) was 99% and the growth at 100 µM (HOP-92) was -38%. The growth at 1 µM (COLO 205 [10]) was 92%, the growth at 1 µM (Malme-3M) was 57% and the GI50 (M14) was 12.7 µM. For the same molecule, the LC50 (concentration killing 50% of cells) (M14) was greater than 100 µM, the TGI (M14) was 86.8 µM and the growth at 0.01 µM (A549 [11]) was 96%. For the same molecule, the GI50 (MDA-MB-468) was 2600 nM, the TGI (MDA-MB-468) was 61.4 µM and the CC50 (MDA-MB-468) was greater than 100 µM. For the same molecule, the growth at 0.01 µM (NCI-H522) was 95%, the growth at 0.01 µM (OVCAR-4) was 86% and the growth at 1 µM (CAKI-1 [12]) was 78%.
With `Cc1cccc(NC(=O)c2sc3nc4c(cc3c2N)C(=O)CCC4)c1` the growth at 0.1 µM (HCC 2998) was 80%, the growth at 0.1 µM (LOX IMVI) was 91% and the GI50 (786-0) was 404 nM. It also gave a TGI (786-0) of no less than 100 µM, a CC50 (786-0) of no less than 100 µM and a GI50 (HCT-15 [1]) of 270 nM. For the same molecule, the LC50 (HCT-15 [1]) was greater than 100 µM, the TGI (HCT-15 [1]) was greater than 100 µM and the growth at 1 µM (KM12 [2]) was 19%. It also gave a growth at 0.01 µM (SK-MEL-5) of 97%, a GI50 (Hs-578T) of 256 nM and a TGI (Hs-578T) of 40.9 µM. For the same molecule, the CC50 (Hs-578T) was greater than 100 µM, the growth at 0.1 µM (PC-3 [3]) was 80% and the growth at 100 µM (KM12 [4]) was -58%. It also gave a growth at 1 µM (NCI-H322M) of 48%, a GI50 (SK-MEL-2) of 0.254 µM and an LC50 (SK-MEL-2) greater than 100 µM. For the same molecule, the TGI (SK-MEL-2) was greater than 100 µM, the growth at 0.1 µM (A549 [5]) was 78% and the GI50 (ACHN) was 22.4 nM. It also gave a TGI (ACHN) of no less than 100 µM, a CC50 (ACHN) greater than 100 µM and a growth at 0.1 µM (HCT-15 [6]) of 48%. The growth at 1 µM (NCI-H226) was 57%, the growth at 0.1 µM (HOP-62) was 69% and the growth at 100 µM (MDA-MB-231) was 21%. It also gave a growth at 0.01 µM (COLO 205 [7]) of 92%, a growth at 1 µM (HCT-116) of 28% and a growth at 0.01 µM (PC-3 [8]) of 95%. The GI50 (CAKI-1 [9]) was 0.359 µM, the TGI (CAKI-1 [9]) was greater than 100 µM and the CC50 (CAKI-1 [9]) was greater than 100 µM. For the same molecule, the growth at 0.1 µM (SF-295) was 60%, the growth at 0.1 µM (UACC-62) was 72% and the growth at 0.1 µM (NCI-H23) was 82%. The growth at 0.01 µM (OVCAR-8) was 100%, the growth at 100 µM (HOP-92) was -40% and the growth at 1 µM (COLO 205 [10]) was -17%. It also gave a growth at 1 µM (Malme-3M) of 36%, a GI50 (M14) of 0.165 µM and an LC50 (concentration killing 50% of cells) (M14) greater than 100 µM. The TGI (M14) was no less than 100 µM, the growth at 0.01 µM (A549 [11]) was 92% and the GI50 (MDA-MB-468) was 143 nM. The CC50 (MDA-MB-468) was greater than 100 µM, the growth at 0.01 µM (NCI-H522) was 84% and the growth at 0.01 µM (OVCAR-4) was 90%. The growth at 1 µM (CAKI-1 [12]) was 30%.

Reference: ChEMBL document CHEMBL4715736, “Identification of anticancer agents based on the thieno[2,3-b]pyridine and 1H-pyrazole molecular scaffolds” (2016)
